From ChEMBL document CHEMBL1147803, “2,5-Disubstituted pyrrolidine carboxylates as potent, orally active sphingosine-1-phosphate (S1P) receptor agonists” (Bioorg Med Chem Lett, 2006)
Activity calls are given as the source filed them. No cut-off for these calls is given here.

Assays:
[1] = biological target: T1, Sphingosine 1-phosphate receptor 5 (Homo sapiens, UniProt Q9H228); assay: Displacement of [33P]S1P from S1P5 expressed in CHO cells; format: cell-based
Procedure, shortened: (§1)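 Competitive radioligand binding with [33P]S1P on membranes from CHO cells expressing each of the five S1P receptor subtypes (S1P1–5).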

[2] = biological target: T2, Sphingosine 1-phosphate receptor 1 (Homo sapiens, UniProt P21453); assay: Displacement of [33P]S1P from S1P1 expressed in CHO cells; format: cell-based; procedure, shortened: as §1
[3] = biological target: Sphingosine 1-phosphate receptor 2 (Homo sapiens, UniProt O95136); assay: Displacement of [33P]S1P from S1P2 expressed in CHO cells; format: cell-based; procedure, shortened: as §1
[4] = biological target: T3, Sphingosine 1-phosphate receptor 3 (Homo sapiens, UniProt Q99500); assay: Activity at S1P3 receptor by [35S]GTP-gammaS binding assay; format: functional; conditions: filed as agonist
[5] = biological target: T1, Sphingosine 1-phosphate receptor 5; assay: Activity at S1P5 receptor by [35S]GTP-gammaS binding assay; format: functional; conditions: filed as agonist
[6] = biological target: T2, Sphingosine 1-phosphate receptor 1; assay: Activity at S1P1 receptor by [35S]GTP-gammaS binding assay; format: functional; conditions: filed as agonist
[7] = biological target: T4, Sphingosine 1-phosphate receptor 4 (Homo sapiens, UniProt O95977); assay: Displacement of [33P]S1P from S1P4 expressed in CHO cells; format: cell-based; procedure, shortened: as §1
T4 sequence (O95977 whole entry): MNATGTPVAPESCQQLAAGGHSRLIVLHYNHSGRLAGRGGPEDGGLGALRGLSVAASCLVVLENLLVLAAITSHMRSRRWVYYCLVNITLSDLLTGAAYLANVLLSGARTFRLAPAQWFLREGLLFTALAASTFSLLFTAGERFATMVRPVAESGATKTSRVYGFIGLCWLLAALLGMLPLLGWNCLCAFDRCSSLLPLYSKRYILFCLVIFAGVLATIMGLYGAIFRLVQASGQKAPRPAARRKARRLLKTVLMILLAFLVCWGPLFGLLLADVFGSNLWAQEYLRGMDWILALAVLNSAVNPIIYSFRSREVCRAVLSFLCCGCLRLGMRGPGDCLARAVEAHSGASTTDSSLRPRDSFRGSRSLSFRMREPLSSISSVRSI

[8] = biological target: T3, Sphingosine 1-phosphate receptor 3; assay: Displacement of [33P]S1P from S1P3 expressed in CHO cells; format: cell-based; procedure, shortened: as §1
[9] = Half life in Sprague-Dawley rat at 1 mg/kg, iv or 2 mg/kg, po; format: ADME, organism-based; conditions: in vivo
[10] = Bioavailability in Sprague-Dawley rat at 1 mg/kg, iv and 2 mg/kg, po; format: ADME, organism-based; conditions: in vivo
Mus musculus [11] = assay: Lowering of peripheral blood lymphocytes in mouse at 10 mg/kg; format: functional, organism-based; set-up: dose 10 mg/kg
Procedure, shortened: (§2)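 Mice were dosed orally, and circulating peripheral blood lymphocytes were counted 3 h after administration.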

[12] = Plasma clearance in Sprague-Dawley rat at 1 mg/kg, iv or 2 mg/kg, po; format: ADME, organism-based
[13] = Volume of distribution in Sprague-Dawley rat at 1 mg/kg, iv or 2 mg/kg, po; format: ADME, organism-based; conditions: in vivo, read-out: Vdss
Mus musculus [14] = species on record: Mus musculus; assay: Lowering of peripheral blood lymphocytes in mouse; format: functional; procedure, shortened: as §2

T2 sequence (P21453 whole entry): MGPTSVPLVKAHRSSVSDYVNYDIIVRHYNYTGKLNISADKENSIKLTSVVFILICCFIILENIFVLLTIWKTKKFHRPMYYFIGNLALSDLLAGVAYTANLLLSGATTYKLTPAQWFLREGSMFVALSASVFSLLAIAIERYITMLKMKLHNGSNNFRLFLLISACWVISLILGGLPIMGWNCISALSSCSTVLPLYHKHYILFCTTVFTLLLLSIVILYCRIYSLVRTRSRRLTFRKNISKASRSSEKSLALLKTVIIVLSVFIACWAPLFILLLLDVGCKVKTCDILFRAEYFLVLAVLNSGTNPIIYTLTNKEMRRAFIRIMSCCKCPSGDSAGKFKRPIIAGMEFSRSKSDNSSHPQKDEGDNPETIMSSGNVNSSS
T1 sequence (Q9H228 whole entry): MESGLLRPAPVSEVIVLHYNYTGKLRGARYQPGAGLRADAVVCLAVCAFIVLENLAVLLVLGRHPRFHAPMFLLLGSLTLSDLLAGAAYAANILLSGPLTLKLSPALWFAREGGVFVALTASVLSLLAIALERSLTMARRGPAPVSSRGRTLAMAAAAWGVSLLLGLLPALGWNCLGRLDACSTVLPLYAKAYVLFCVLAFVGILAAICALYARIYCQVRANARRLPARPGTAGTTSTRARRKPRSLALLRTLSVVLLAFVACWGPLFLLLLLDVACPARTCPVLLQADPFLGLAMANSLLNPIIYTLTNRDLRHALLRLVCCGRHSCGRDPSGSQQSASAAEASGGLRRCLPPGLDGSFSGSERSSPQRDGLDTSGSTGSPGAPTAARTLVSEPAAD
T3 sequence (Q99500 whole entry): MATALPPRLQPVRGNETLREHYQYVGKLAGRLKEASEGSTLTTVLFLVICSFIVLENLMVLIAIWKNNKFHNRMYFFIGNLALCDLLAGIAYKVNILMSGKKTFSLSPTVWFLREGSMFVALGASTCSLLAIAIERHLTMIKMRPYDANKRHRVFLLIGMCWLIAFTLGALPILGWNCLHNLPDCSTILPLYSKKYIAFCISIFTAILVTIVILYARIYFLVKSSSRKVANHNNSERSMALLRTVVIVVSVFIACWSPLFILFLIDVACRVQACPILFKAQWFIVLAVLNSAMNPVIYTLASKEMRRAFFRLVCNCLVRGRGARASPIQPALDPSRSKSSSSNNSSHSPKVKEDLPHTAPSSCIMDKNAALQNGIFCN
Sequence of Sphingosine 1-phosphate receptor 2 (O95136 whole entry): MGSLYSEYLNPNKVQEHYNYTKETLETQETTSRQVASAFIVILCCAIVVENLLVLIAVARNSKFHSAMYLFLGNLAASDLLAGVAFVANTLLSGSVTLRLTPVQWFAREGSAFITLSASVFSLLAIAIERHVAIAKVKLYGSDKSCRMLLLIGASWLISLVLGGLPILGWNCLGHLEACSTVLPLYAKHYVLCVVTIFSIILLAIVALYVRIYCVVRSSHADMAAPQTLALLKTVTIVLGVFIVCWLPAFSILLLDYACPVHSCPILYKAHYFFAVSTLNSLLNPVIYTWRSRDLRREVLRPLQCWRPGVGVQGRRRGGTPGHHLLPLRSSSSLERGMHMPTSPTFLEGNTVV

Compound	IC50 [1] [nM]	IC50 [2] [nM]	IC50 [3] [nM]	Activity [4]	Activity [5]	Activity [6]	IC50 [7] [nM]	IC50 [8] [nM]	IC50 ([3]; cho) [nM]	half-life [9] [h]	bioavailability [10] [%]	clearance [12] [mL/min/kg]	Vd [13] [L/kg]	Activity (Mus musculus [11])	ED50 (Mus musculus [14]) [mg/kg]
O=C(O)C[C@@H]1CC[C@H](c2ccc(-c3noc(-c4ccc([C@H]5CCC(F)(F)C5)cc4)n3)cc2)N1 (racemic)	16	0.8	> 10000	Agonist	Agonist	Agonist	720	2200							
CC(C)Cc1ccc(-c2nc(-c3ccc([C@@H]4CC[C@@H](CCC(=O)O)N4)cc3)no2)cc1 (racemic)	80	5.7	> 10000	Agonist	Agonist	Agonist	630	6700							
O=C(O)C[C@@H]1CC[C@H](c2ccc(-c3noc(-c4ccc(C5CCCCC5)cc4)n3)cc2)N1 (racemic)	20	0.7	> 10000	Agonist	Agonist	Agonist	350	1700							
CC(C)Cc1ccc(-c2nc(-c3ccc([C@@H]4CC[C@@H](CC(=O)O)N4)cc3)no2)cc1 (racemic)	100	8	> 10000	Agonist	Agonist	Agonist	700	> 10000		3.5	40	8.4	3	Active	
O=C(O)C[C@@H]1CC[C@H](c2ccc(-c3noc(-c4ccc(C5CCCC5)c(F)c4)n3)cc2)N1 (racemic)	30	2	> 10000	Agonist	Agonist	Agonist	2100	7600							
CC(C)Cc1ccc(-c2nc(-c3ccc([C@@H]4CC[C@@H](C(=O)O)N4)cc3)no2)cc1 (racemic)	180	17	> 10000	Agonist	Agonist	Agonist	300	10000							
O=C(O)C[C@@H]1CC[C@H](c2ccc(-c3noc(-c4ccc([C@@H]5CCC(F)(F)C5)cc4)n3)cc2)N1 (racemic) [listing 2 of 2 here]				Agonist	Agonist	Agonist									
O=C(O)C[C@@H]1CC[C@H](c2ccc(-c3noc(-c4ccc([C@@H]5CCC(F)(F)C5)cc4)n3)cc2)N1 (stereo in doubt; form 1) [listing 1 of 2 here]	19	2.9					1500	7800	> 10000						

Now from value to molecule, other results behind:

IC50 [1] [nM]	IC50 [2] [nM]	IC50 [3] [nM]	Activity [4]	Activity [5]	Activity [6]	IC50 [7] [nM]	IC50 [8] [nM]	IC50 ([3]; cho) [nM]	half-life [9] [h]	bioavailability [10] [%]	clearance [12] [mL/min/kg]	Vd [13] [L/kg]	Compound	Activity (Mus musculus [11])	ED50 (Mus musculus [14]) [mg/kg]
1280	75	> 10000	Agonist	Agonist	Agonist	1000	> 10000						CC(C)Cc1ccc(-c2nc(-c3ccc([C@H]4CC[C@@H](C(=O)O)N4)cc3)no2)cc1 (racemic)		
13	1.2					570	2500	> 10000					O=C(O)C[C@@H]1CC[C@H](c2ccc(-c3noc(-c4ccc([C@@H]5CCC(F)(F)C5)cc4)n3)cc2)N1 (racemic) [listing 1 of 2 here]		
200	3.3	> 10000	Agonist	Agonist	Agonist	1000	> 10000		4.1	48	6.6	2.9	CC(C)Cc1ccc(-c2nc(-c3ccc([C@H]4CC[C@@H](CC(=O)O)N4)cc3)no2)cc1 (racemic)	Active	
60	2.7	> 10000	Agonist	Agonist	Agonist	1400	> 10000						O=C(O)C[C@@H]1CC[C@H](c2ccc(-c3noc(-c4ccc(C5CCCC5)cc4F)n3)cc2)N1 (racemic)		
30	4.5	> 10000	Agonist	Agonist	Agonist	540	> 10000						CC(C)Cc1ccc(-c2nc(-c3ccc([C@H]4CC[C@@H](CCC(=O)O)N4)cc3)no2)cc1 (racemic)		
			Agonist	Agonist	Agonist								O=C(O)C[C@@H]1CC[C@H](c2ccc(-c3noc(-c4ccc([C@@H]5CCC(F)(F)C5)cc4)n3)cc2)N1 (stereo in doubt; form 1) [listing 2 of 2 here]		
15	0.64	> 10000				720	3800		2.2	48	9.7	2.3	O=C(O)C[C@@H]1CC[C@H](c2ccc(-c3noc(-c4ccc([C@@H]5CCC(F)(F)C5)cc4)n3)cc2)N1 (stereo in doubt; form 2) [listing 1 of 2 here]		0.3
			Agonist	Agonist	Agonist								O=C(O)C[C@@H]1CC[C@H](c2ccc(-c3noc(-c4ccc([C@@H]5CCC(F)(F)C5)cc4)n3)cc2)N1 (stereo in doubt; form 2) [listing 2 of 2 here]		
